# Measured values gathered from unrelated publications.
# Compare with care: the assays were run in different laboratories.
# KIT autoinhibited: Mast/stem cell growth factor receptor Kit, autoinhibited (KIT, Homo sapiens, UniProt P10721)
# KIT L576P: Mast/stem cell growth factor receptor Kit (KIT, Homo sapiens, UniProt P10721, L576P)
# KIT: Mast/stem cell growth factor receptor Kit (KIT, Homo sapiens, UniProt P10721)
# KIT V559D/V654A: Mast/stem cell growth factor receptor Kit (KIT, Homo sapiens, UniProt P10721, V559D/V654A)
# KIT A829P: Mast/stem cell growth factor receptor Kit (KIT, Homo sapiens, UniProt P10721, A829P)
# KIT D816H: Mast/stem cell growth factor receptor Kit (KIT, Homo sapiens, UniProt P10721, D816H)
# KIT V559D: Mast/stem cell growth factor receptor Kit (KIT, Homo sapiens, UniProt P10721, V559D)
# KIT T670I/V559D: Mast/stem cell growth factor receptor Kit (KIT, Homo sapiens, UniProt P10721, T670I/V559D)
SMILES,target,read-out,method,concentration,remaining binding
N[C@@H]1CCN(c2nccc(-c3cnn4ncccc34)n2)C1,KIT autoinhibited,binding,,1 µM,80%
O=C(NCCCN1CCOCC1)c1ccc(Nc2ncc(Cl)c(-c3ccc(Cl)s3)n2)cc1,KIT L576P,binding,competition with immobilised ligand,1 µM,2.8%
CNC(=O)[C@@H]1CC[C@@H](n2c(-c3ccc4cnccc4c3)nc3ccc(C(=O)NCc4cccc(C(N)=O)c4)cc32)C1,KIT,binding,competition with immobilised ligand,1 µM,100%
C[C@H]1CCN(c2nccc(-c3cnn4ncccc34)n2)C1,KIT L576P,binding,,1 µM,67%
O=C(NS(=O)(=O)c1ccc(NCC2CCOCC2)c([N+](=O)[O-])c1)c1ccc(N2CCN(Cc3ccc(C(F)(F)F)cc3-c3ccc(Cl)cc3)CC2)cc1Oc1cnc2[nH]ccc2c1,KIT autoinhibited,cell-free assay,competition with immobilised ligand,1 µM,100%
CN1CCN(c2ccc(Nc3nccc(-c4ccccc4)n3)cc2C(F)(F)F)CC1,KIT V559D/V654A,binding,,10 µM,4%
CN(c1nccc(-c2cnn3ncccc23)n1)C1CC1,KIT A829P,binding,,1 µM,88%
CC1=C(C#N)[C@@H](c2ccc3[nH]nc(C)c3c2)C(C#N)=C(c2ccc(Cl)cc2)N1,KIT D816H,cell-free assay,competition with immobilised ligand,1 µM,84.3%
c1cnn2ncc(-c3ccnc(N4CCC45COC5)n3)c2c1,KIT D816H,binding,,1 µM,80%
CS(=O)(=O)N1CCCC(NC(=O)[C@H](CCC2CCCCC2)NC(=O)c2ccc(CNc3ncnc4c3nnn4-c3ccccc3)cc2)C1 (stereo partly drawn),KIT L576P,cell-free assay,competition with immobilised ligand,0.1 µM,78%
O=C(c1ccc(Nc2nccc(-c3cc4ccccc4s3)n2)cc1)N1CCC(N2CCCC2)CC1,KIT V559D,binding,competition with immobilised ligand,1 µM,18%
COc1cnc(Nc2cccc(S(N)(=O)=O)c2)nc1N1CCN(c2ccccc2)CC1,KIT L576P,binding,competition with immobilised ligand,1 µM,80%
O=C(Nc1cnc(Oc2ccc(F)cc2)nc1)N1CCc2ncccc2[C@@H]1c1ccc(F)cc1,KIT T670I/V559D,cell-free assay,competition with immobilised ligand,1 µM,84%
COc1ccnn2ncc(-c3ccnc(N(C)C)n3)c12,KIT V559D,binding,,1 µM,100%
O=C(c1ccc(Nc2ncc(Cl)c(-c3cc4ccccc4s3)n2)cc1)N1CCC(N2CCCC2)CC1,KIT V559D,binding,competition with immobilised ligand,1 µM,6.6%
O=C(NCC1CCOCC1)c1n[nH]cc1NC(=O)c1c(F)cccc1F,KIT T670I/V559D,binding,competition with immobilised ligand,1 µM,100%
O=C(O)[C@@H]1[C@@H](Cn2nnc3ccccc3c2=O)CC[C@H]1C(=O)c1ccc(OCCC2CCOCC2)cc1,"Mast/stem cell growth factor receptor Kit (KIT, Homo sapiens, UniProt P10721, D816V)",cell-free assay,competition with immobilised ligand,1 µM,98%
F[C@@H]1CCN(c2nccc(-c3cnn4ncccc34)n2)C1,KIT,binding,,1 µM,91%
Cc1c(C(=O)O)cc(-c2ccc(C3CCNCC3)cc2)c2ccc(-c3ccc(C(F)(F)F)cc3)cc12,KIT D816H,binding,competition with immobilised ligand,1 µM,100%
Cc1cnn2ncc(-c3ccnc(N(C)C)n3)c2c1,KIT V559D/V654A,binding,,1 µM,100%
COc1ccc2c(c1)O[C@@H](c1ccc(OC)c(OC)c1)C[C@H]2NC(=O)C1(c2ccc3c(c2)OC(F)(F)O3)CC1,KIT L576P,cell-free assay,competition with immobilised ligand,1 µM,92%
CCN1CCN(Cc2ccc(C(=O)Nc3ccc(C)c(Oc4ccc5c(c4)CC(=O)N5)c3)cc2C(F)(F)F)CC1,KIT A829P,binding,competition with immobilised ligand,1 µM,100%
CN([C@@H]1CCc2c(CC(=O)O)c3ccccc3n2C1)S(=O)(=O)c1ccc(F)cc1,KIT T670I/V559D,cell-free assay,competition with immobilised ligand,1 µM,100%
c1cncc(-c2cccc(Nc3nccc(NC4CCCCC4)n3)c2)c1,KIT L576P,binding,competition with immobilised ligand,10 µM,0%
